Data: PubChem BioAssay AID1442 (PCMD, 2008)
pEC50: −log10 of the molar value. Active and inactive are the calls of the source.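 The calls were made as follows: active = maximum enhancement above 22% with a fitted EC50 greater than zero; inactive = the rest.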

How the values were obtained:
[1] = tested on: mutant MDM2 reporter cells, luciferase luminescence enhancement, 2 h; assay: compounds raising luminescence in mutant MDM2 cells – cell-based, luciferase luminescence, dose response (AID 1442)
Outline: (§1)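 Material: MDM2-luciferase fusion reporter cells. Incubation: compound exposure of 2 h at 37 °C. Measured by: luminescence. Evaluation: blank-corrected % enhancement vs untreated cells. Control set: cells without compound as reference, wells for blank correction.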

[2] = as above; conditions: mutant MDM2 reporter cells, luciferase luminescence enhancement, 2 h; active compounds read high
Outline: as §1

Row | SMILES | pEC50 [1] | maximum enhancement [2] | EC50 [1]
1 | O=C(/C=C/c1cccnc1)/C=C/c1cccnc1 | 6.24 | – | –
2 | O=C(Cn1ncc(Cl)c(Cl)c1=O)NCC1CCCCC1 | 5.68 | – | –
3 | Nc1cccc2c1C(=O)N(C(=O)/C=C/c1cccc(Br)c1)C2=O | 4.78 | – | –
4 | Cc1ccc2c(c1)c1ccc3c(c1n2C)C(=O)C=CC3=O | 5.74 | – | –
5 | CCN1C/C(=C/c2ccc(OC)c(O)c2)C(=O)/C(=C/c2ccc(OC)c(O)c2)C1 | 3.05 | – | –
6 | CC1=NN(c2cccc(C(=O)O)c2)C(=O)/C1=C\C=C/c1ccccc1 | 4.03 | – | –
7 | COc1ccc(NC(=O)/C(Cl)=C(/Cl)S(=O)Cc2ccc(Cl)cc2)cn1 (configuration not stated) | 6.34 | – | –
8 | O=C1C(Cl)=C(N2CCCCC2)C(=O)C(Cl)=C1c1cnc(N2CCCCC2)s1 | – | 16.3% (inactive) | –
9 | Cc1cccc2c1c1ccc3c(c1n2C)C(=O)C=CC3=O | 5.84 | – | –
10 | Cc1cc(C)nc(S/C=C/C(=O)c2ccc(F)cc2)n1 | 5.57 | – | –
11 | Cc1cc(C)nc(S/C=C/C(=O)c2ccccc2)n1 | 6.10 | – | –
12 | CCN(CC)c1ccc(/C=C2/C(=O)c3ccc(C(=O)O)cc3C2=O)cc1 | – | 15.6% (inactive) | –
13 | CCOC(=O)C1=C(c2ccccc2)O/C(=C(/C#N)C(F)(F)F)S1 | 4.39 | – | –
14 | COC(=O)CSC1=C(C#N)C(=O)NC(c2ccccc2)S1 (configuration not stated) | 5.39 | – | –
15 | CC(C)c1ccc(OCc2cccc(C(=O)N/N=C/c3cccnc3)c2)cc1 | – | – | 200 µM (inactive)
16 | C=CS(=O)(=O)c1ccc(Oc2ccc(S(=O)(=O)C=C)cc2)cc1 | 5.82 | – | –
17 | CCSc1nc2ccccc2n1C(=O)/C=C/c1ccc(OC)c(OC)c1 | 5.95 | – | –
18 | C=C1C(=O)O[C@@H]2C[C@@H](C)[C@@H]3C=CC(=O)[C@@]3(C)[C@@H](O)[C@H]12 | 5.95 | – | –
19 | CN(C(=O)c1cccc(COc2ccc(Cl)cc2Cl)c1)c1ccccc1 | – | – | 15.6 µM (inactive)

Row | SMILES | pEC50 [1] | maximum enhancement [2] | EC50 [1]
20 | COc1cc(/C=C2\COC/C(=C\c3cc(OC)c(OC)c(OC)c3)C2=O)cc(OC)c1OC | 3.19 | – | –
21 | COc1cccc(OC)c1C(=O)NNC(=O)c1cccc(COc2ccc3c(c2)CCC3)c1 | – | – | 562 µM (inactive)
22 | COc1ccc(NC(=O)/C(Cl)=C(/Cl)S(=O)Cc2ccc(C)cc2)cn1 (configuration not stated) | 6.08 | – | –
23 | CC(C)CC(=O)/C=C/n1c(=S)oc2ccccc21 | 5.32 | – | –
24 | COc1ccc(CS(=O)/C(Cl)=C(/Cl)C(=O)Nc2ccc(OC)nc2)cc1 (configuration not stated) | 5.47 | – | –
25 | CCSc1nc2ccccc2n1C(=O)/C=C\c1ccc(OC)c(OC)c1 | 2.79 | – | –
26 | CC(C)c1ccc2c(c1)C1(NN=C(c3ccccc3)S1)C(=O)N2 (configuration not stated) | 5.85 | – | –
27 | COCCNC(=O)/C(C#N)=C/c1cccc(/C=C(\C#N)C(=O)NCCOC)c1 | 6.14 | – | –
28 | CC(NC(=O)Cn1ncc(Cl)c(Cl)c1=O)C12CC3CC(CC(C3)C1)C2 (configuration not stated) | 4.38 | – | –
29 | CCN(CC)c1ccc(/C=C2\C(=O)c3ccc(C(=O)O)cc3C2=O)cc1 | – | – | 216 µM (inactive)
30 | O=C(/C=C/c1cccc([N+](=O)[O-])c1)n1cnc2ccccc21 | 5.76 | – | –
31 | CN(C)C(=S)SSC(=S)N(C)C | 7.10 | – | –
32 | C=CCSc1nc2ccccc2n1C(=O)/C=C/c1cc(OC)c(OC)c(OC)c1 | 5.94 | – | –
33 | COc1ccccc1-c1cc(SC)c(C#N)c(=O)o1 | – | 18% (inactive) | –
34 | Cc1ccc(C=C2C(Cl)=C(Cl)C(Cl)=C2Cl)cc1 | – | 10.2% (inactive) | –
35 | CN(C)c1nc(=NCc2ccco2)ss1 | 7.00 | – | –
36 | CCOC(=O)N1C/C(=C\c2ccccc2)C(=O)/C(=C/c2ccccc2)C1 | 5.71 | – | –
37 | CCOC(=O)/C=C/C(=O)Nc1ccccc1-c1ccccc1NC(=O)/C=C/C(=O)OCC | 2.88 | – | –
